# Screening data deposited in PubChem by Broad Institute.
# Vif imaging: inhibitors of HIV Vif | inhibition, % at 7.49 µM | HEK293T cells, Vif self-association by quenched fluorescence, imaging, 24 h | AID 602346 | actives 0.35% (n = 340,000); in the data active = inhibition above about 50%, passing the limit was not always enough; inconclusive = no clear call, values can overlap the other calls; inactive = below about 31%
# Statin myotox sup: suppression of simvastatin myotoxicity. AID 602340. actives 0.78% (n = 330,000). rescue of ATP level, % at 7.49 µM. C2C12 myotubes + simvastatin, ATP luminescence, 48 h; scaled: DMSO 0, geranylgeraniol control 100;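 active = mean ATP rescue above about 67%, or every replicate alone reaching that limit, limit read from the data, passing the limit was not always enough; inconclusive = no clear call, values can overlap the other calls; inactive = mean under the limit and some replicate under it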;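 note: myotubes were challenged with 10 µM simvastatin during compound exposure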
# SR-BI DiI-HDL act: SR-BI HDL lipid transfer activation; CHO ldlA[mSR-BI] cells, DiI-HDL uptake fluorescence, 3 h; 100 = double the neutral-control signal; activation, % at 12.5 µM; actives 0.096% (n = 320,000);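 active = mean replicate activation of at least 60% and every replicate at or above 60%; inconclusive = mean or all-replicate condition met, but not both; inactive = mean below 60% and not all replicates reaching 60%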;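 note: 0% = median plate neutral-control signal and 100% = twice that signal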
#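 material = CHO ldlA[mSR-BI] cells | medium = Ham's F12 with 0.5% BSA, HEPES 25 mM, pH 7.4 | reagent = fluorescent DiI-HDL, 10 µg/mL final | compound dosing = single-point compound dose | incubation = 3 h, 37 °C | measured by = bottom-read fluorescence, 550/595 nm | measure = HDL uptake via cellular fluorescence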
# SR-BI HDL uptake: inhibitors of mouse SR-BI mediated HDL lipid uptake. inhibition, % at 12.5 µM. ldlA[mSR-BI] CHO cells, DiI-HDL uptake fluorescence, 3 h. actives 0.96% (n = 320,000);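 active = mean replicate inhibition of at least 70% and a set share of replicates each scoring 70 or more; inconclusive = meets just one of the two criteria; inactive = fails both criteria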;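 note: 0% = median of neutral control wells and 100% = median of positive control wells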
# Target sequence (Q61009 whole entry, looked up): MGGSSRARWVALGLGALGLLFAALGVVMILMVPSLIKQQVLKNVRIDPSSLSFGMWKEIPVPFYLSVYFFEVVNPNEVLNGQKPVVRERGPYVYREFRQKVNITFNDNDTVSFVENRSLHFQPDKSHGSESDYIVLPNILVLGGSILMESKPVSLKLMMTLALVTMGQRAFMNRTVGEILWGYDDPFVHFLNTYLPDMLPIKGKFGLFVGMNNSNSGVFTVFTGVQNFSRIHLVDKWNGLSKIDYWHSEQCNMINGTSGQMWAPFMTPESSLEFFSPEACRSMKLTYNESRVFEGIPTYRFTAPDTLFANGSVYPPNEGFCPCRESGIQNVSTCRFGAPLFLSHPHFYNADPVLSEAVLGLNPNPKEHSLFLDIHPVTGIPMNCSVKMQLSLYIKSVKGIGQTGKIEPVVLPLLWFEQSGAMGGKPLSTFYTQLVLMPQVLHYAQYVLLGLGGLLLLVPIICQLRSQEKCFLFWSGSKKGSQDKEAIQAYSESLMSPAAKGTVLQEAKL
# DiI quencher: quenches DiI-HDL fluorescence, an SR-BI assay artifact. shares compounds with SR-BI HDL uptake. cell-free DiI-HDL fluorescence quenching, 30 min. AC50, µM (highest dose often 35 µM), without a hit: at the highest dose activity change, negative = quenching. actives 20% (n = 470). AID 540326;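 active = quenching, a falling signal, with AC50 below a set limit tied to the top valid dose, actives reach about 32 µM in these data; inconclusive = no clear call, values can overlap the other calls; inactive = rising signal, and the rest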
# Numbers without * were called inactive; ? = inconclusive; · = not tested or not shown. Most compounds without a hit are left out; they make up all but 1.7% or so of the library.
SMILES,Vif imaging,Statin myotox sup,SR-BI DiI-HDL act,SR-BI HDL uptake,DiI quencher
COc1ccc(NC(=O)N(C)C[C@@H]2Oc3ccc(NS(=O)(=O)c4cn(C)cn4)cc3C(=O)N([C@@H](C)CO)C[C@@H]2C)cc1,·,27,·,·,·
Cc1cccc(Nc2ccccc2C(=O)OCC(=O)N(C)C2CCS(=O)(=O)C2)c1C (configuration not stated),-4,11,-73,73*,2%
CCOC(=O)Nc1ccc2c(c1)C(=NO)c1ccccc1-2,-8,·,-54,54,·
Cc1ccnc(NC(=O)c2cccc(OC(F)F)c2)n1,0,-1,·,·,·
CC(C)(C)NC(=O)N1CCN(c2ncccc2C(F)(F)F)CC1,2,3,-88,88*,-4%
CC(=O)c1c(C(C)=O)c(C)n(-c2ccc(C)c(NC(=O)c3ccccc3Cl)c2)c1C,-14,-8,-79,79*,5%
Cc1ccc(NC(=O)c2cc(-c3ccco3)nc3ccccc23)cc1S(=O)(=O)N1CCOCC1,0,-16,-102,102*,0%
O=C(C[C@@H]1CC[C@@H]2[C@H](COC[C@H](O)CN2S(=O)(=O)c2cccc(Cl)c2)O1)NCc1ccc2c(c1)OCO2,·,23,·,·,·
CCOc1ccccc1CNC(=O)C1CCN(C(=O)c2sccc2-n2cccc2)CC1,-6,8,-70,70,-4%
C[C@H](CO)N1C[C@H](C)[C@@H](CN(C)C(=O)NC2CCCCC2)Oc2ccc(NS(=O)(=O)c3ccc(Cl)cc3)cc2CC1=O,·,13,·,·,·
COC(=O)c1cnc(Oc2ccc(NC(=O)NC(=O)c3c(OC)cccc3OC)cc2)cc1C(F)(F)F,-7,0,-71,?,1%
CC1CCCCC1NC(=O)c1nn(C)c2c1CS(=O)(=O)c1ccccc1-2 (configuration not stated),-5,-15,-78,78*,1%
CC=Cc1ccc2n(c1=O)C[C@@H]1[C@@H](CO)[C@H](C(=O)NCc3ccccc3)N(S(C)(=O)=O)[C@H]21 (mixture of isomers),·,14,·,·,·
CCN(C(=O)COC(=O)c1c(C)c(-c2ccccc2)nc2ccccc12)C1CCS(=O)(=O)C1 (configuration not stated),-7,-54,-75,75*,-1%
CC(C)CC#Cc1cnc2c(c1)C(=O)N([C@H](C)CO)C[C@@H](C)[C@@H](CN(C)C(=O)Cc1ccccc1)O2,·,40,·,·,·
Oc1ccc(/C=C/c2nc(-c3ccccc3O)n(-c3ccccc3)n2)cc1,2,-7,-74,74*,20µM*
O=C(N[C@H]1CC[C@@H](CCNS(=O)(=O)c2ccc(Cl)cc2)O[C@@H]1CO)c1cnccn1,·,-6,·,·,·
O=C(Nc1ccc2c(c1)OCO2)N[C@H]1CC[C@@H](CCNC(=O)C2CC2)O[C@@H]1CO,·,-10,·,·,·
C=CCC(=O)OCCCCCCOc1ccc(C(=O)O)cc1,-5,-12,·,-23,·
CCNC(=O)C[C@@H]1CC[C@@H]2[C@H](COC[C@@H](O)CN2Cc2ccncc2)O1,·,-10,·,·,·
COc1ccc(C(OC(=O)c2ccco2)C(=O)NC2CCCC2)cc1OC (configuration not stated),-2,57,14,-14,·
CN(C)C(CNC(=O)c1cccs1)c1cccnc1 (configuration not stated),10,-3,27,-27,·
COc1ccc(C2/C=C\CN(S(=O)(=O)c3ccc(C)cc3)CC(=O)N2Cc2ccc(F)cc2)cc1 (configuration not stated),-9,10,-86,86*,-6%
O=C(Nc1nc(NC(=O)c2ccco2)n(-c2ccccc2)n1)c1ccccc1,·,94*,-122,122*,2µM*
CC(C)C#Cc1cnc2c(c1)C(=O)N([C@@H](C)CO)C[C@H](C)[C@H](CN(C)C(=O)Cc1ccccn1)O2,·,33,·,·,·
CN(C)c1ccc2c(c1)[C@@H]1C[C@H](CC(=O)O)O[C@H](CO)[C@@H]1O2,·,-2,·,·,·
C[C@H](CO)N1C[C@H](C)[C@@H](CN(C)C(=O)C2CCCCC2)Oc2ncc(-c3cccnc3)cc2C1=O,·,26,·,·,·
CCCCC(=O)Nc1cccc(NC(=O)c2ccccc2Br)c1,1,-19,-74,74*,6%
